The test system of assay [1] is Candida albicans. The assay is described as follows: Antifungal activity against Candida albicans ATCC 76615 after 48 hrs by disc diffusion method. It is filed as functional. Conditions: ATCC 76615, 48 h. The method in brief:
(§1)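 Disc diffusion on modified Sabouraud-chloramphenicol agar (1% peptone, 2% glucose, […]), compounds as sterile-water stocks; fluconazole and polyoxin B positive controls; MIC (mg/L) recorded after 48 h at 37 °C.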

Assay [2] deals with Cryptococcus neoformans. The assay is described as follows: Antifungal activity against Cryptococcus neoformans after 48 hrs by disc diffusion method. Format: functional. The method, boiled down: as §1
For orientation: A growth-free zone around the sample is the usual read-out of agar diffusion tests.

The subject of assay [3] is Aspergillus flavus. Nature of the assay: Antifungal activity against Aspergillus flavus after 48 hrs by disc diffusion method. It is filed as functional. The method, boiled down: as §1
The test system of assay [4] is Staphylococcus aureus. Nature of the assay: Antibacterial activity against Staphylococcus aureus ATCC 25923 after overnight incubation by disc diffusion method. Format: functional. The method in brief:
(§2)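 Agar disc diffusion on beef extract–peptone medium (1% peptone, 0.3% beef extract, 0.5% NaCl, […]), compounds dissolved in sterile water; streptomycin sulfate positive control; plates incubated overnight at 37 °C, then MIC recorded (mg/L).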

In assay [5] the test system is Bacillus spizizenii. The assay is described as follows: Antibacterial activity against Bacillus subtilis ATCC 6633 after overnight incubation by disc diffusion method. It is filed as functional. The method, boiled down:
as §2

Assay [6] has as its system Staphylococcus aureus. The assay is described as follows: Antibacterial activity against methicillin-resistant Staphylococcus aureus N315 after overnight incubation by disc diffusion method. Format: functional. The method in brief: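 Disc diffusion on beef extract-peptone agar (1% peptone, 0.3% beef extract, 0.5% NaCl, […]); compounds dissolved in sterile water; streptomycin sulfate positive control; plates incubated overnight at 37 °C, then MIC (mg/L) recorded.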

Assay [7] has as its system Bacillus. Nature of the assay: Antibacterial activity against Bacillus proteus after overnight incubation by disc diffusion method. Format: functional. The method in brief:
as §2

For assay [8], the system named is Escherichia coli. Nature of the assay: Antibacterial activity against Escherichia coli JM 109 after overnight incubation by disc diffusion method. Format: functional. The method in brief: as §2
For assay [9], the system named is Pseudomonas aeruginosa. Nature of the assay: Antibacterial activity against Pseudomonas aeruginosa CR56 after overnight incubation by disc diffusion method. Format: functional. The method in brief:
as §2

Assay [10] deals with Candida albicans. Nature of the assay: Ratio of fluconazole MIC to compound MIC for Candida albicans ATCC 76615. Format: functional.
Assay [11] deals with Candida albicans. Nature of the assay: Ratio of polyoxin B MIC to compound MIC for Candida albicans ATCC 76615. It is filed as functional.
The subject of assay [12] is Aspergillus flavus. The assay is described as follows: Ratio of polyoxin B MIC to compound MIC for Aspergillus flavus. Format: functional.
The test system of assay [13] is Aspergillus flavus. The assay is described as follows: Ratio of fluconazole MIC to compound MIC for Aspergillus flavus. It is filed as functional.
Assay [14] can be described thus: Inhibition of Saccharomyces cerevisiae CGMCC 2.145 chitin synthase assessed as UDP-GlcNAc conversion to chitin after 45 mins by ELISA. The method in brief: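 Enzyme prepared from S. cerevisiae cells sonicated at 4 °C in 50 mM Tris–HCl pH 7.0 with protease inhibitors and PMSF; 55,000 g membrane pellet used. Wells hold UDP-GlcNAc plus 320 mM GlcNAc, compound in Tris buffer (final DMSO below 3%), 45 min at 37 °C. Chitin detected with HRP–wheat germ agglutinin, TMB read at 450 nm against a chitin standard curve; IC50 derived.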
(In an ELISA, binding on a coated surface is turned into a signal by an enzyme label.)

With `CN(CC(=O)Nc1cccc([N+](=O)[O-])c1)CC(O)Cn1c(=O)c2ccccc2n(C)c1=O.Cl` (stereo not drawn), the MIC in assay [1] is 4 µg/mL; in [2], 8 µg/mL; in [3] it was 4 µg/mL; in assay [4] it was at least 512 µg/mL; in assay [5], at least 512 µg/mL; in assay [6], at least 512 µg/mL. In addition, the minimum inhibitory concentration (MIC) in assay [7], in assay [8] and in assay [9] was at least 512 µg/mL throughout. Also, the Ratio was 8 in [10], 4 in [11], 8 in [12] and 16 in assay [13]. The IC50 in assay [14] is 240 µM.
`CN(CC(=O)Nc1ccc(CC#N)cc1)CC(O)Cn1c(=O)c2ccccc2n(C)c1=O.Cl` (stereo not drawn): the MIC was 4 µg/mL in assay [1]; 4 µg/mL in assay [2]; 8 µg/mL in assay [3]; at least 512 µg/mL in assay [4]; at least 512 µg/mL in assay [5]; at least 512 µg/mL in assay [6]. Also, the minimum inhibitory concentration (MIC) in assay [7], in assay [8] and in [9] was at least 512 µg/mL throughout. In addition, the Ratio in assay [10] is given as 8; in assay [11] it was 4. Also, in [14], the IC50 worked out at 120 µM.
For `CN(CC(=O)N(Cc1ccccc1)Cc1ccccc1)CC(O)Cn1c(=O)c2ccccc2n(C)c1=O.Cl` (stereo not drawn), the minimal inhibitory concentration (MIC) in assay [1] is 64 µg/mL; in assay [2], 2 µg/mL; in [3], 4 µg/mL; in [4], at least 512 µg/mL; in assay [5] it was at least 512 µg/mL; in assay [6] it was at least 512 µg/mL. In addition, the MIC in assay [7], in assay [8] and in [9] was at least 512 µg/mL each time. The Ratio in assay [12] is 8; in assay [13] it was 16. Further, in assay [14], the 50% inhibitory concentration (IC50) was found to be 160 µM.

In general, MIC refers to the smallest concentration in the dilution series that meets the test's criterion for growth inhibition. The low end stands for greater potency, the high end for weaker potency. For orientation: IC50 means the point on the concentration scale where inhibition reaches its midpoint.

These data come from ChEMBL document CHEMBL3286331, “Design, synthesis and evaluation of novel quinazoline-2,4-dione derivatives as chitin synthase inhibitors and antifungal agents” (Bioorg Med Chem, 2014).
